pIC50: −log10 of the molar value.

For assay [1], the target named is T1, Sodium- and chloride-dependent glycine transporter 1 (Homo sapiens, UniProt P48067).
T1 sequence (P48067 whole entry): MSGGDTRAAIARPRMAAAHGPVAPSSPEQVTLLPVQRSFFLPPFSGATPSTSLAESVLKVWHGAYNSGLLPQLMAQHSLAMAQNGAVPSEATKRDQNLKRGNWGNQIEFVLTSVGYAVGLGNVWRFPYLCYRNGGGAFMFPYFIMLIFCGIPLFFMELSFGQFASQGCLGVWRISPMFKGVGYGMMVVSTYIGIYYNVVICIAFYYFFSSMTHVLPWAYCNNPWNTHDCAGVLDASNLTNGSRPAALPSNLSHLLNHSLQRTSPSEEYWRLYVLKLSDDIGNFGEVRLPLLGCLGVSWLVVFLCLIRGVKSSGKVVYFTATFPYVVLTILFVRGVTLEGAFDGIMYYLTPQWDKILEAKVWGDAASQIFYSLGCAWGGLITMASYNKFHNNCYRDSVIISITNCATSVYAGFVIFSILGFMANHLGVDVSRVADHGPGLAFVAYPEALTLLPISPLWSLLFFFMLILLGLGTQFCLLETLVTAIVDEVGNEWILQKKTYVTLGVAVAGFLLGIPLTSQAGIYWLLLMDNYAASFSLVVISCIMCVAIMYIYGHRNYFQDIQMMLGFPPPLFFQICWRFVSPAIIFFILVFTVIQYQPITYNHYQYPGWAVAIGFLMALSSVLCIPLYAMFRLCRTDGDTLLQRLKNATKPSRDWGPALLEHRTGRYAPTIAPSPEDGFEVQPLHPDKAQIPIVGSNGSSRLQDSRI
As to the kind of experiment: Inhibition of GlyT1 in human JAR cells assessed as inhibition of [3H]glycine uptake preincubated for 1 mins measured after 2 hrs by liquid scintillation counting. Type of assay: cell-based. Summed up: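 [3H]glycine (final 10 µM) was added for 2 h at room temperature; nonspecific uptake was defined with 10 mM glycine. Cells were lysed in NaOH and counted by liquid scintillation. IC50 values are from at least three measurements, mean ± SEM.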

Assay [2] addresses T1, Sodium- and chloride-dependent glycine transporter 1. Put plainly: Inhibition of human GlyT1 expressed in CHO cells assessed as inhibition of [3H]glycine uptake preincubated for 1 mins measured after 2 hrs by liquid scintillation counting. In kind it is cell-based.

On to `O=C(N[C@@H](c1ccccc1)[C@@H]1CCCCN1)c1cccc(C(F)(F)F)c1Cl`, for which the negative logarithm of the IC50 (pIC50) was 7.10 in assay [1] and 6.50 in assay [2].
Consider `O=C(N[C@@H](c1ccccc1)[C@@H]1CCCCN1)c1cccc(C(F)(F)F)c1I`, for which the negative-log IC50 (pIC50) in assay [1] was 7.37.

Source of the values: ChEMBL document CHEMBL1938298, “Synthesis and characterization of [¹²⁵I]2-iodo N-[(S)-{(S)-1-methylpiperidin-2-yl}(phenyl)methyl]3-trifluoromethyl-benzamide as novel imaging probe for glycine transporter 1” (Bioorg Med Chem, 2011).
